Activity calls are given as the source filed them. The calls are words filed in the database; no cut-off is given here.

The target in data set [1] is Tyrosine-protein kinase Lck (Homo sapiens) (UniProt P06239). Kind of data set: Inhibition of Lck (unknown origin) at 1 uM by FRET method. The method, boiled down:
(§1)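 SelectScreen panel of 58 kinases, each tested at a single 1 µM compound concentration. Read-out was Z′-LYTE FRET of labeled peptide phosphorylation, run by the vendor's protocols, reported as percent inhibition.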

The target of data set [2] is Glycogen synthase kinase-3 beta (Homo sapiens, UniProt P49841). Put plainly: Inhibition of GSK3beta (unknown origin) at 1 uM by FRET method. The method in brief: as §1
The target of data set [3] is Serine/threonine-protein kinase pim-1 (Homo sapiens) (UniProt P11309). Put plainly: Inhibition of PIM1 (unknown origin) at 1 uM by FRET method. The method in brief: (§2)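 Single-point screen at 1 uM against a panel of 58 representative kinases. Readout was labeled-peptide phosphorylation by FRET (Z′-LYTE), using the vendor's protocols.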
The target of data set [4] is Mitogen-activated protein kinase kinase kinase 11 (Homo sapiens, UniProt Q16584). Kind of data set: Inhibition of MLK3 (unknown origin) at 1 uM by FRET method. The method in brief: as §2
The test system of data set [5] is Rattus norvegicus. Put plainly: Dose normalized free AUC in rat at 0.4 or 1 mg/kg, iv and 1 or 5 mg/kg, po. Conditions: in vivo.
Data set [6] deals with Receptor-type tyrosine-protein kinase FLT3 (Homo sapiens) (UniProt P36888). Conditions: 1 uM.
In data set [7] the target is Epidermal growth factor receptor (Homo sapiens) (UniProt P00533). Kind of data set: Inhibition of EGFR (unknown origin) at 1 uM by FRET method. The method, boiled down: as §1
In data set [8] the target is Ribosomal protein S6 kinase alpha-3 (Homo sapiens) (UniProt P51812). Put plainly: Inhibition of Rsk2 (unknown origin) at 1 uM by FRET method. The method, boiled down:
as §2

In data set [9] the target is cAMP-dependent protein kinase (PKA) (Homo sapiens) (UniProt P22694+P17612+P22612). Put plainly: Inhibition of PKA (unknown origin) at 1 uM by FRET method. Type of data set: protein assay. The method, boiled down:
as §2

A short description of data set [10]: Ratio of unbound AUC in brain to plasma of […] rat at 0.4 or 1 mg/kg, iv and 1 or 5 mg/kg, po. Type of data set: ADME, organism-based. The method, boiled down: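 Rat PK: iv dosing at 0.4 or 1 mg/kg as a 60% PEG solution and oral dosing at 1 or 5 mg/kg as an aqueous suspension in 1% methylcellulose. The ratio is unbound brain AUC over unbound plasma AUC. Unbound clearance was taken as CL/fu, where fu is the fraction unbound in plasma.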

The target of data set [11] is Mitogen-activated protein kinase kinase kinase kinase 4 (Homo sapiens) (UniProt O95819). Put plainly: Inhibition of MAP4K4 (unknown origin) at 1 uM by FRET method. The method, boiled down:
as §1

A short description of data set [12]: Plasma clearance in […] rat at 0.4 or 1 mg/kg, iv and 1 or 5 mg/kg, po. It is filed as ADME, organism-based. The method, boiled down:
(§3)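 Rat PK: iv dosing at 0.4 or 1 mg/kg as a 60% PEG solution, po dosing at 1 or 5 mg/kg as an aqueous suspension with 1% methylcellulose.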

For data set [13], the target named is Rho-associated protein kinase 1 (Homo sapiens) (UniProt Q13464). Put plainly: Inhibition of ROCK1 (unknown origin) at 1 uM by FRET method. The method in brief: as §2
Data set [14] deals with Mitogen-activated protein kinase 8 (Homo sapiens, UniProt P45983). Put plainly: Inhibition of JNK1alpha1(unknown origin) at 1 uM by FRET method. The method, boiled down: as §1
Data set [15] can be described thus: Volume of distribution at steady state in […] rat at 0.4 or 1 mg/kg, iv and 1 or 5 mg/kg, po. It is filed as ADME, organism-based. Conditions: in vivo, read-out: Vdss. The method, boiled down: as §3
The target in data set [16] is Mitogen-activated protein kinase kinase kinase 10 (Homo sapiens, UniProt Q02779). The note with it: 1 uM.
In data set [17] the target is Inhibitor of nuclear factor kappa-B kinase subunit beta (Homo sapiens) (UniProt O14920). Put plainly: Inhibition of IKKbeta (unknown origin) at 1 uM by FRET method. The method, boiled down: as §1
Data set [18] addresses Platelet-derived growth factor receptor beta (Homo sapiens) (UniProt P09619). Put plainly: Inhibition of PDGFRbeta (unknown origin) at 1 uM by FRET method. The method in brief: as §2
Data set [19] addresses T1, Mitogen-activated protein kinase kinase kinase 12 (Homo sapiens) (UniProt Q12852).
T1 sequence (whole entry): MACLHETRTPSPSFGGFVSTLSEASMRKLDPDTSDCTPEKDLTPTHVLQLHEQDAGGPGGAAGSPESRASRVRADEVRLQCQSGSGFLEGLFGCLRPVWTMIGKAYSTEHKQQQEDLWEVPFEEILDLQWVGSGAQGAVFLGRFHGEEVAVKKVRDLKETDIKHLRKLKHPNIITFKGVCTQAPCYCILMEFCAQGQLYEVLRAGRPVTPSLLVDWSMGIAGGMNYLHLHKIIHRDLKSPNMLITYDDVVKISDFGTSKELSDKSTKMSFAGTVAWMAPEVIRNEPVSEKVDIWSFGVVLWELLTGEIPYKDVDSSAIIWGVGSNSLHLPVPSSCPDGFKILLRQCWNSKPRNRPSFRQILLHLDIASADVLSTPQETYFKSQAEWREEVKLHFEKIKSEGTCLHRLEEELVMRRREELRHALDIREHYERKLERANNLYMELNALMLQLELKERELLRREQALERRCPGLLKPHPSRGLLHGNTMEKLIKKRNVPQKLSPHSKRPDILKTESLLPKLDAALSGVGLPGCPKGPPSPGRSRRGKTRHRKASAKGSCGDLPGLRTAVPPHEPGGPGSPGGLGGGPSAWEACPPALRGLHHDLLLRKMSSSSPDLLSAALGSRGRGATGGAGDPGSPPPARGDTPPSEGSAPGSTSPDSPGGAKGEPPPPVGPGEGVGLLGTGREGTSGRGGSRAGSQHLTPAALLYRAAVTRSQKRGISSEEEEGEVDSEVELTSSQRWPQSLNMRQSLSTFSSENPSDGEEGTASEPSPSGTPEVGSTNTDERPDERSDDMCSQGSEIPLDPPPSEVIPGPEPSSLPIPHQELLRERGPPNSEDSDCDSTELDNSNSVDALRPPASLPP
Kind of data set: Inhibition of Flag DLK (unknown origin) transfected in HEK293 cells assessed as reduction of phosphorylation of c-Jun at 0.1 to 10 uM incubated for 5 hrs measured by Western blot analysis. Type of data set: cell-based. The method, boiled down: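 HEK293 cells were transfected with Flag-tagged DLK, with kinase-dead DLK K152A as comparator, 24 h before compound addition. Cells were then exposed to compound for 5 h. Phospho-MKK4, phospho-MKK7, phospho-JNK and phospho-c-Jun were probed.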

In data set [20] the target is Fibroblast growth factor receptor 1 (Homo sapiens) (UniProt P11362). Kind of data set: Inhibition of FGFR1 (unknown origin) at 1 uM by FRET method. The method, boiled down:
as §1

For data set [21], the target named is Mitogen-activated protein kinase kinase kinase 8 (Homo sapiens) (UniProt P41279). Put plainly: Inhibition of Cot (unknown origin) at 1 uM by FRET method. The method, boiled down: as §1
Data set [22] addresses Tyrosine-protein kinase BTK (Homo sapiens) (UniProt Q06187). Kind of data set: Inhibition of BTK (unknown origin) at 1 uM by FRET method. The method, boiled down:
as §1

Sequence of Glycogen synthase kinase-3 beta (P49841 whole entry, looked up): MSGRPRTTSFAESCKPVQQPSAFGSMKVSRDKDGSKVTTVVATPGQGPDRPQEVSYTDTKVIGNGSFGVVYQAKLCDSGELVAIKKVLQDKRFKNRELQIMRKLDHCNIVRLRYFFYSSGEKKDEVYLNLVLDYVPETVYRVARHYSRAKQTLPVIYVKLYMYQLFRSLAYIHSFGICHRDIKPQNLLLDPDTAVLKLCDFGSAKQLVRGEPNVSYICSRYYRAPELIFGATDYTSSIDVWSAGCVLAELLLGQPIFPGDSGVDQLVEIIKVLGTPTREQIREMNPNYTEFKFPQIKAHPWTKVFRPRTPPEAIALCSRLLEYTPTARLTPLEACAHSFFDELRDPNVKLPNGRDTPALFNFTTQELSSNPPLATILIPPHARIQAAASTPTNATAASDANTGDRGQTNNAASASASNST
Sequence of Mitogen-activated protein kinase kinase kinase 8 (Homo sapiens) (P41279 whole entry): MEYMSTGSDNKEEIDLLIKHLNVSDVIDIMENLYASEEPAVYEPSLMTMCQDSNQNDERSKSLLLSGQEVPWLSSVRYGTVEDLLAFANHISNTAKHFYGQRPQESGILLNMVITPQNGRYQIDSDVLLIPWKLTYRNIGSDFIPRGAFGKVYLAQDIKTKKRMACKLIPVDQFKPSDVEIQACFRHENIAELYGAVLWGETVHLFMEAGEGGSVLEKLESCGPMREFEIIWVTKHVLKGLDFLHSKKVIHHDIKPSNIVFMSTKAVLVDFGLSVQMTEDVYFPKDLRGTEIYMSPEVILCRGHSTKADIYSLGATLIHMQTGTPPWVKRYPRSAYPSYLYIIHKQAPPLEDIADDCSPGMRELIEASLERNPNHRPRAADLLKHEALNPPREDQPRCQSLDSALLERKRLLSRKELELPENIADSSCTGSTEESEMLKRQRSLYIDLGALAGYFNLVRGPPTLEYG
Sequence of Epidermal growth factor receptor (Homo sapiens) (P00533 whole entry): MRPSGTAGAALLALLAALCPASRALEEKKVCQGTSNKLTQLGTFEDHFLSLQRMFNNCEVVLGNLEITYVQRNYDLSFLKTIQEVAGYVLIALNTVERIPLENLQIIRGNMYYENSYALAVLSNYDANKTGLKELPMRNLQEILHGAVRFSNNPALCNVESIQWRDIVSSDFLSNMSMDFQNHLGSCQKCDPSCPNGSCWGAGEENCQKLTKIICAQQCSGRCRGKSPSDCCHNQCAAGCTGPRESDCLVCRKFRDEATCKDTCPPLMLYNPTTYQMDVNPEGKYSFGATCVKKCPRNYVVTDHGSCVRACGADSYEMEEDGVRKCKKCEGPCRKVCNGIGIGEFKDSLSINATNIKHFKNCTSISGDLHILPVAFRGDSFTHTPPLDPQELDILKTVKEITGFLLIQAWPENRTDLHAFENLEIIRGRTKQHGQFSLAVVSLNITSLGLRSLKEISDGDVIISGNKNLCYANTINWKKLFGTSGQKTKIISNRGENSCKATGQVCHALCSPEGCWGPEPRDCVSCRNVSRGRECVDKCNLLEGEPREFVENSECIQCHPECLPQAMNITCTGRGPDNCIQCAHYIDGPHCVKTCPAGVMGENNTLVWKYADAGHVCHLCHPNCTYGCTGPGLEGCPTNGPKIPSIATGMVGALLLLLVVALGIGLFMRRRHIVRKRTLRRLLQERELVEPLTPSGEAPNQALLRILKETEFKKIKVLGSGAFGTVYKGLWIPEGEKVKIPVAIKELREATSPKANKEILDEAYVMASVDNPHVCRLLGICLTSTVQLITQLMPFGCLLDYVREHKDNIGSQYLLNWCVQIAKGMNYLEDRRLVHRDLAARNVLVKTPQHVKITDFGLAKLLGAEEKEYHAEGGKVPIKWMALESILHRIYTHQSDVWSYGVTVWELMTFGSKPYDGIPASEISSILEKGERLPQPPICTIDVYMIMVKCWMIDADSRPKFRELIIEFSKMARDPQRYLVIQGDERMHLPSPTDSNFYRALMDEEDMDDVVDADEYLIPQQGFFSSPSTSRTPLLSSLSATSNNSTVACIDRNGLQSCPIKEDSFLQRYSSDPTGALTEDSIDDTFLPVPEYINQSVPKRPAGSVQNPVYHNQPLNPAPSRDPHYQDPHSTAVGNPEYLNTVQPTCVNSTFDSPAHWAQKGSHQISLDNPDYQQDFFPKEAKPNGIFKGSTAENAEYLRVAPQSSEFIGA
Sequence of Fibroblast growth factor receptor 1 (Homo sapiens) (P11362 22-822 limits assumed): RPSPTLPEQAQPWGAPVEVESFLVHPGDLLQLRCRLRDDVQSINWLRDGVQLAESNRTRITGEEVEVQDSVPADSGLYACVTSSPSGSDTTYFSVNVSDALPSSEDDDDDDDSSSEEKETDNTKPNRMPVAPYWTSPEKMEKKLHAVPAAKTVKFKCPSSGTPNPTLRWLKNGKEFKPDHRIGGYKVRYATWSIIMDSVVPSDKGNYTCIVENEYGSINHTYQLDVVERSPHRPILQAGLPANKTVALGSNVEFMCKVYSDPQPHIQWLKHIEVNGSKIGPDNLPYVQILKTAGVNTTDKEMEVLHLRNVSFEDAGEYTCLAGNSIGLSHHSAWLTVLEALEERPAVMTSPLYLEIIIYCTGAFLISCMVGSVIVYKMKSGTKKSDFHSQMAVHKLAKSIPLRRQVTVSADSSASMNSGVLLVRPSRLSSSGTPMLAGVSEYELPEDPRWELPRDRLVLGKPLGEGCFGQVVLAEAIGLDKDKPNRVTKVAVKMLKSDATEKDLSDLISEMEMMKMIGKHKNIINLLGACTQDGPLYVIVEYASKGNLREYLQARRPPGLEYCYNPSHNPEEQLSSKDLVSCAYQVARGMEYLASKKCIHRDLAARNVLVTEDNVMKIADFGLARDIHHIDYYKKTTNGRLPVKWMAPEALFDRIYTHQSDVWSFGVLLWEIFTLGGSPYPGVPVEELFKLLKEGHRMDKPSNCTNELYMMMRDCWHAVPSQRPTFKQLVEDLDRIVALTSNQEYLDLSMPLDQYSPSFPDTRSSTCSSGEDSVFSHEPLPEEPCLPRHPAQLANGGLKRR
Sequence of Tyrosine-protein kinase BTK (Homo sapiens) (Q06187 whole entry): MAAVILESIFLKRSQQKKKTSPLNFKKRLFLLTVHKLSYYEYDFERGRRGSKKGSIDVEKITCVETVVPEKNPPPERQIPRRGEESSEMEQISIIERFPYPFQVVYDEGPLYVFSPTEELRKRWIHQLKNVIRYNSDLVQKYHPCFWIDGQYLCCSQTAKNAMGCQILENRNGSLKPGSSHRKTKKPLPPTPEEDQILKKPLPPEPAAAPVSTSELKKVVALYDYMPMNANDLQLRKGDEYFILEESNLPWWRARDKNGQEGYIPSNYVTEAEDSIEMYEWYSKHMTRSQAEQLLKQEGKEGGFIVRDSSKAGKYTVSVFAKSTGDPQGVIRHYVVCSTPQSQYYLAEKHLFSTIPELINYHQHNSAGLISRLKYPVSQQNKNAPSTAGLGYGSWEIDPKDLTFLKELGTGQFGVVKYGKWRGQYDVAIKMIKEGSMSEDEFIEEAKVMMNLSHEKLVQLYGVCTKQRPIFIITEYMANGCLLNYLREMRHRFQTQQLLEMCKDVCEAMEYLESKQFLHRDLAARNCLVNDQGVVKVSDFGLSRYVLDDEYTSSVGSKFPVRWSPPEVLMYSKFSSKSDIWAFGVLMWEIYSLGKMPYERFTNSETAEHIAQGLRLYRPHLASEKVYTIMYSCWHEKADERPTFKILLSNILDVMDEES
Sequence of Mitogen-activated protein kinase kinase kinase 10 (Q02779 whole entry, looked up): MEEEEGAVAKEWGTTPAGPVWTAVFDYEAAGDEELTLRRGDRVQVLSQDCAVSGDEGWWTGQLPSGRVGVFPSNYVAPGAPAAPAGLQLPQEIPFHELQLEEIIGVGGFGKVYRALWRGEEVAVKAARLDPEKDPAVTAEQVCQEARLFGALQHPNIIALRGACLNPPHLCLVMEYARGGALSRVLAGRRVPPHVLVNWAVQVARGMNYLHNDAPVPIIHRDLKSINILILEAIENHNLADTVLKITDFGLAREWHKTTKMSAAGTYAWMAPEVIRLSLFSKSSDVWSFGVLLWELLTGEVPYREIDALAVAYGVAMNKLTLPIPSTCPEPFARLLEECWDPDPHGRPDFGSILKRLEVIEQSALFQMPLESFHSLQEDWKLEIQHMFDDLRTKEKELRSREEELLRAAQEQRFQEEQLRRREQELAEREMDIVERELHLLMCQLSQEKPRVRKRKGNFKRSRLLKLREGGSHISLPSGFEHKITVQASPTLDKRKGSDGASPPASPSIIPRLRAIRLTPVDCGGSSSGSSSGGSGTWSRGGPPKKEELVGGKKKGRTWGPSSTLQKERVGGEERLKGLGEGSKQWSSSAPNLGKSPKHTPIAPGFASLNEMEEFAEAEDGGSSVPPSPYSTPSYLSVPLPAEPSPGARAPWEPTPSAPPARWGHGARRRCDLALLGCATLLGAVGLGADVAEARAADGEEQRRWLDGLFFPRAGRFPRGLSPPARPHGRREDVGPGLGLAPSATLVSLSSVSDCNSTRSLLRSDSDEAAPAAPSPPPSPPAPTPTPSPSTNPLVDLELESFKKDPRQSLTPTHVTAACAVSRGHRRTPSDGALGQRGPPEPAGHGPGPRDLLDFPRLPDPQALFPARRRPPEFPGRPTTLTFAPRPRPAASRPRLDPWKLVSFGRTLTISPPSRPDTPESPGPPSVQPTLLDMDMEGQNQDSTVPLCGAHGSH
Sequence of Serine/threonine-protein kinase pim-1 (Homo sapiens) (P11309 whole entry, looked up): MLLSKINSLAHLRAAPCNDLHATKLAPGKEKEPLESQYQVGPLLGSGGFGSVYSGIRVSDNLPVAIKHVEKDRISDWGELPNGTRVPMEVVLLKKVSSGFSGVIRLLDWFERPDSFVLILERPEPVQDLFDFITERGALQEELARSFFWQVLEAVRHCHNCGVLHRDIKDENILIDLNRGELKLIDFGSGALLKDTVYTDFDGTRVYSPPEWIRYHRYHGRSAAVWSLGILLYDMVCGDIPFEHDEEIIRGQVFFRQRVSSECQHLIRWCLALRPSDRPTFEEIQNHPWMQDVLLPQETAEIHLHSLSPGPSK

Regarding `N#Cc1ccnc(Nc2cc(C3CCN(C4COC4)CC3)n(C3CCCC3)n2)c1`, the inhibition in data set [1] was determined as 37.5%; in data set [2], 58.6%; in [3], 6.6%; in data set [4], 1.4%; in [6], 65.4%; in data set [7], 2.1%. Moreover, the inhibition is 5.7% in data set [8]; 4% in [9]; 12.1% in data set [11]; -3% in [13]; 4.5% in [14]; 1.6% in data set [16]. In addition, the inhibition in data set [17] came to 5.4%; in [18] it was 23.8%; in [20] it was 0.3%; in data set [21], 15.6%; in [22] it was 32.4%. The compound also returned a fAUC/dose in data set [5] of 0.03 kg·h/L. Further, the Kp uu in data set [10] was 0.35. The clearance in data set [12] was found to be 34 mL/min/kg. For the same compound, the Vd in [15] stood at 4.4 L/kg. Further, the inhibition entry in data set [19] is “Active”.

These data come from ChEMBL document CHEMBL3627690, “Scaffold-Hopping and Structure-Based Discovery of Potent, Selective, And Brain Penetrant N-(1H-Pyrazol-3-yl)pyridin-2-amine Inhibitors of Dual Leucine Zipper Kinase (DLK, MAP3K12)” (J Med Chem, 2015).
